Measured values reported in ChEMBL document CHEMBL1122909, “Psoralenamines. 3. Synthesis, pharmacological behavior, and DNA binding of 5-(aminomethyl)-8-methoxy-, 5-[[(3-aminopropyl)oxy]methyl]-, and 8-[(3-aminopropyl)oxy]psoralen derivatives” (1985).

Experiments:
Tetrahymena thermophila [1] = experiment: Evaluated in vitro for phototoxic effect on ciliate Tetrahymena thermophila cells; type: functional
NHIK3025 [2] = experiment: Evaluated in vitro for phototoxic effect on human cell line NHIK 3025, assay performed using threefold dilution and result reported by one dilution step.; type: functional
Mus musculus = experiment: Evaluated in vivo for its photosensitization activity, against increase in skin thickness relative to that of 8-MOP.; type: functional; parameters: unit: % of 8-MOP
Method in brief: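 Female hairless Hr/Hr mice, 4–6 weeks, 5–28 per group. Compound given ip at 0.6, 6 or 60 mg/kg (reported at 6 mg/kg). UVA from four TL20W/09 tubes after 5 min–2 h, 4 J cm-1 as printed. Skin-fold thickness measured by caliper 24 h post-irradiation, expressed relative to 8-MOP (=100%).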

Nucleic Acid = experiment: Evaluated for photo-cross-linking of DNA; type: functional
Method in brief: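 Sonicated calf thymus DNA (200 µg) plus psoralen 0.1–100 µg/mL in 10 mM Tris-HCl, 1 mM EDTA, pH 7.0. Irradiated 30 min (~365 nm, 24 kJ/m2), heated 100 °C 5 min, ice-cooled. Double- vs single-stranded DNA resolved on hydroxylapatite with 50–500 mM phosphate gradient. The concentration giving 50% cross-linked DNA is expressed relative to 8-MOP.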

Tetrahymena thermophila [3] = experiment: Evaluated for DNA photo-cross-linking in Tetrahymena thermophila and relative cross-linking affinity measured by the alkaline elution technique.; type: functional
Method in brief: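 Tetrahymena thermophila ~2×10^5 cells prelabelled with [3H]thymidine; phototreated with psoralen in 10 mM Tris-HCl pH 7.4 at ~365 nm. Interstrand cross-links are measured by alkaline elution: cells lysed on 2-µm filter (0.2% Sarcosyl, 2 M NaCl, 40 mM EDTA, pH 10), eluted at pH 12.2. Efficiency relative to 8-MOP is taken from concentrations giving similar elution retardation.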

NHIK3025 [4] = experiment: Evaluated for DNA. photo-cross-linking in cell line NHIK 3025 cross-linking affinity measured by alkaline elution technique.; type: functional, Homo sapiens
Method in brief: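 NHIK 3025 cells (~10^6) labelled 16 h with [3H]thymidine (1 µCi/mL). Psoralen in PBS at 1–90 µg/mL, 10-min equilibration, then irradiation 0.8 J/cm2 at ~365 nm. Cells trypsinized and lysed on 2-µm filter (0.2% Sarcosyl, 2 M NaCl, 40 mM EDTA, pH 10), then eluted at pH 12.2. Relative efficiency vs 8-MOP is read from concentrations giving similar elution retardation.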

Compound	Phototoxic effect (Tetrahymena thermophila [1])	Phototoxic effect (NHIK3025 [2])	Photosensitization (Mus musculus)	Photo-cross-linking of DNA (Nucleic Acid)	DNA photo-crosslinking (Tetrahymena thermophila [3])	DNA crosslinking (NHIK3025 [4])
COc1c2occc2c(CN2CCOCC2)c2ccc(=O)oc12.Cl	0.3	0.3	154	0.1	6	<1
COc1c2occc2c(CO)c2ccc(=O)oc12				0.07		
COc1c2occc2c(CN(C(C)C)C(C)C)c2ccc(=O)oc12.Cl	10	2	87	0.15		12
COc1c2occc2c(COCCCO)c2ccc(=O)oc12				< 0.07		
COc1c2occc2c(CN)c2ccc(=O)oc12.Cl	5	1	172	2.1	3	8
COCc1c2ccoc2c(OC)c2oc(=O)ccc12				0.04		
COc1c2occc2c(CN2CCCCC2)c2ccc(=O)oc12.Cl		3	238	0.3	8	19
COc1c2occc2c(CN(C)C)c2ccc(=O)oc12.Cl	15	7	194	0.6	14	24
O=c1ccc2cc3ccoc3c(OCCO)c2o1				1		
COc1c2occc2cc2ccc(=O)oc12 [METHOXSALEN]	100	100	100	1	100	100
COc1c2occc2c(C[N+](C)(C)C)c2ccc(=O)oc12.[Cl-]	0.3	1	140	0.1	2	3
C[N+](C)(C)CCCOc1c2occc2cc2ccc(=O)oc12.[Br-]	3	15	477	1.1	5	3
COc1c2occc2c(CN(C)CCO)c2ccc(=O)oc12.Cl	3	2	306	0.5		15
COc1c2occc2c(CN(CCO)CCO)c2ccc(=O)oc12.Cl	0.3	3	339	0.2	3	1
CN1CC[N+](C)(CCCOc2c3occc3cc3ccc(=O)oc23)CC1.[Br-]	10	10	463	2.5	2	7
CC[N+](CC)(CC)Cc1c2ccoc2c(OC)c2oc(=O)ccc12.[Cl-]	5	3	133	0.05	14	8
Br.CCN(CC)CCCOc1c2occc2cc2ccc(=O)oc12	150	100	357	1.8	170	190
COc1c2occc2c(CN2CCN(C)CC2)c2ccc(=O)oc12.Cl	10	5	325	0.2		9
COc1c2occc2c(COCCC[N+](C)(C)C)c2ccc(=O)oc12.[Br-]	<0.3	3		0.1	4	1
